This passage reports Activity and Emax results from ChEMBL document CHEMBL4813967, “Tackling resistance in chronic myeloid leukemia: Novel cell death modulators with improved efficacy” (Eur J Med Chem, 2021).

Series [1] has as its system K562. Kind of series: Induction of cell sensitization to imatinib in imatinib-resistant human K562 cells assessed as cell death at 5 uM incubated for 72 hrs in presence of 1 uM imatinib by PI staining based flow cytometry (reference value: 19%). Type of series: functional. In general terms: In flow cytometry, cells or beads pass a laser one at a time.
Series [2] has as its system K562. Description: Induction of cell sensitization to imatinib in imatinib-resistant human K562 cells assessed as cell death at 1.75 uM incubated for 72 hrs in presence of 1 uM imatinib by PI staining based flow cytometry (reference value: 19%). The class given is functional.
In series [3] the test system is K562. Kind of series: Induction of cell sensitization to imatinib in imatinib-resistant human K562 cells assessed as cell death at 10 uM incubated for 72 hrs in presence of 1 uM imatinib by PI staining based flow cytometry (reference value: 19%). The class given is functional.
Series [4] has as its system K562. Kind of series: Induction of cell sensitization to imatinib in imatinib-resistant human K562 cells assessed as cell death at >10 uM incubated for 72 hrs in presence of 1 uM imatinib by PI staining based flow cytometry. The following applies: dose microM >10, time 72.0 hrs. Type of series: functional. The essentials:
(§1)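 K562-resistant cells, a doxorubicin-resistant K562 subclone (KD225), grown in RPMI 1640 with 10% FCS. Seeded 2×10^5/well and exposed 72 h to compound alone or with 1 µM imatinib. PI/Triton X-100 staining 2 h at 4 °C; flow cytometry scoring sub-G1 nuclei as dead cells. DMSO vehicle (≤0.1%) controls. Mean ± SEM of ≥3 experiments.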

Series [5] addresses T1, Peroxisome proliferator-activated receptor gamma (Homo sapiens, UniProt P37231).
T1 sequence (P37231 whole entry): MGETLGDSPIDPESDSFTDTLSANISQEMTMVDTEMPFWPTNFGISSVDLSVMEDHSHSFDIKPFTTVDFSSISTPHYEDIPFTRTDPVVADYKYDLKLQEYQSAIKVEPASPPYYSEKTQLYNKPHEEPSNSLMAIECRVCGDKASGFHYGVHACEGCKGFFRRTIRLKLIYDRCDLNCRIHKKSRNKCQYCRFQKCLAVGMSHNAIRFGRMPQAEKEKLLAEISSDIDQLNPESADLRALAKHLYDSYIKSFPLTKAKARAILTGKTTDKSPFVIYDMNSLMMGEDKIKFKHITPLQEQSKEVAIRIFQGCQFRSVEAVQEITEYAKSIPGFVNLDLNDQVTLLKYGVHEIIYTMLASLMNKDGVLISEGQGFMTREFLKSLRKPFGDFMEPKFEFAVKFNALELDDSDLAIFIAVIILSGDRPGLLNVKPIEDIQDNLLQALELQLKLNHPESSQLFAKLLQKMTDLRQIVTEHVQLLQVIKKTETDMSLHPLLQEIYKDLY
Description: Agonist activity at Gal4-fused human PPARgamma transfected in African green monkey COS7 cells co-transfected with pGal5-TK-pGL3 and pRenilla-CMV assessed as receptor transactivation at 10 uM incubated for 39 hrs by dual luciferase reporter gene assay relative to piaglitazone. The class given is cell-based. As to conditions: COS-7, human, read-out: max activation. The essentials: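 COS-7 cells (10^4/well, triplicates) grown 24 h, then transiently transfected with pGal5-TK-pGL3 (90 ng), pGal4-hPPARγDEF (9 ng) and pRenilla-CMV (3 ng). Compound added 7 h later, incubation 39 h. Cells lysed by freezing at -80 °C overnight plus lysis buffer. Firefly luciferase normalised to Renilla. Activity at 10 µM expressed relative to pioglitazone at 10 µM (100%). Mean ± SD of ≥3 experiments.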
(In general: In a reporter assay the amount or activity of a reporter protein is the signal.)

Series [6] is described as follows: Cytotoxicity against human HS5 cells assessed as cell death at 5 uM incubated for 72 hrs by PI staining based flow cytometry. The following applies: hs5, 72 h. The essentials: (§2)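 HS-5 stromal cells in DMEM with 10% FCS, 5% CO2, 37 °C. Seeded 0.5×10^5/well, given compound (5 µM) alone or with imatinib, and incubated 72 h. Cells stained with PI/Triton X-100 for 2 h at 4 °C. Dead cells counted by flow cytometry as sub-G1 nuclei. DMSO vehicle control included.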

The subject of series [7] is COS-7. Description: Cytotoxicity against African green monkey COS7 cells assessed as cell viability at 10 uM incubated for 72 hrs by MTT assay. Type of series: cell-based. The following applies: chlorocebus aethiops, cos-7, 72 h. The essentials: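 COS-7 cells in DMEM with 10% FCS and L-glutamine, no antibiotics or phenol red. Seeded 2×10^3/well in triplicate, grown 24 h, then compound added at 10 µM final and incubated 72 h. Modified MTT (tetrazolium) metabolic-activity readout by absorbance. DMSO control set to 100%; DMSO ≤0.1%. Mean + SD of ≥3 experiments, triplicate determinations.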
(In general: Tetrazolium assays rely on reduction of a dye to a coloured formazan, in cell work by metabolically active cells.)

A short description of series [8]: Modulation of STAT5 expression in imatinib-resistant human K562 cells assessed as STAT5 level at 5 uM measured after 6 hrs in presence of imatinib by Jess Simple Western immunoassay (reference value: 100%). Type of series: functional.
Series [9] addresses T2, Signal transducer and activator of transcription 5A (Homo sapiens) (UniProt P42229).
T2 sequence (whole entry): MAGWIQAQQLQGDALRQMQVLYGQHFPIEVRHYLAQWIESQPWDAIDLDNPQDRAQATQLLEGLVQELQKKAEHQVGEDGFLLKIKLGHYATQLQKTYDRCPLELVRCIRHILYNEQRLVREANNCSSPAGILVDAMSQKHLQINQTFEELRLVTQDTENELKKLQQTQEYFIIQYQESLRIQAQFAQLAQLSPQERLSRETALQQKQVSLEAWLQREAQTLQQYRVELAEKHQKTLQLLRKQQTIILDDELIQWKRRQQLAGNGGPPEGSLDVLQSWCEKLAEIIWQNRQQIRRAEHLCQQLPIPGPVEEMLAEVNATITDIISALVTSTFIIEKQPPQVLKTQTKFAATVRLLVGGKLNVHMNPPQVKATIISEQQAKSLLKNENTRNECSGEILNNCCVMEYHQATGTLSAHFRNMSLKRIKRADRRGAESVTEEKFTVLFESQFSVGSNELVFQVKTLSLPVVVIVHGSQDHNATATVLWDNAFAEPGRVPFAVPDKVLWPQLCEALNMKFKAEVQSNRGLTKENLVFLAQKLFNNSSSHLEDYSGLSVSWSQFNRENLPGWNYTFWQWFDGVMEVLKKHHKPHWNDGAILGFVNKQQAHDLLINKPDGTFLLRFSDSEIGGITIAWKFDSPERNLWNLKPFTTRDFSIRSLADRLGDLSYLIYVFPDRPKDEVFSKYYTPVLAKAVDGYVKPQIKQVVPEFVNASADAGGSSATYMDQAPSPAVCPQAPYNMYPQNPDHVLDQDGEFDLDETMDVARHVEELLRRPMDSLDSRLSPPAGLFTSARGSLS
Description: Inhibition of STAT5 phosphorylation at Y694/699 residue in imatinib-resistant human K562 cells assessed as phosphorylated STAT5 level at 5 uM incubated for 6 hrs by Jess Simple Western immunoassay (reference value: 100%). The class given is cell-based. On the set-up: scale not given: the % may be the effect or the level left. The essentials: (§3)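 K562-resistant (doxorubicin-resistant KD225) cells treated 6 h with compound at 5 µM, alone or with 1 µM imatinib, against a DMSO control. Total protein extracts analysed by capillary Jess Simple Western. STAT5 antibody 10 µg/ml with 0.2 mg/ml lysate; pSTAT5 (Y694/699) antibody 20 µg/ml with 2 mg/ml lysate. GAPDH (0.4 µg/ml) as loading reference; HRP anti-rabbit secondary.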

Series [10] can be described thus: Cytotoxicity against human HS5 cells assessed as cell death at 5 uM incubated for 72 hrs in presence of imatinib by PI staining based flow cytometry. As to conditions: hs5, 72 h. A digest of the protocol:
as §2

Series [11] has as its target T2, Signal transducer and activator of transcription 5A (Homo sapiens). Description: Inhibition of STAT5 phosphorylation at Y694/699 residue in imatinib-resistant human K562 cells assessed as phosphorylated STAT5 level at 5 uM incubated for 6 hrs in presence of imatinib by Jess Simple Western immunoassay (reference value: 100%). Type of series: cell-based. On the set-up: scale not given: the % may be the effect or the level left.

The nature of series [12]: Modulation of STAT5 expression in imatinib-resistant human K562 cells assessed as STAT5 level at 5 uM measured after 6 hrs by Jess Simple Western immunoassay (reference value: 100%). The class given is functional. The essentials: as §3
Series [13] has as its system K562. Kind of series: Cytotoxicity against imatinib-resistant human K562 cells assessed as cell death at 5 uM incubated for 72 hrs by propidium iodide staining based flow cytometry. As to conditions: k562, 72 h. A digest of the protocol: as §1
In series [14] the test system is COS-7. Kind of series: Cytotoxicity against African green monkey COS7 cells assessed as cell viability at 10 uM incubated for 72 hrs by MTT assay. As to conditions: chlorocebus aethiops, cos-7, 72 h.

Activity calls are given as the source filed them. The rule behind the calls is not given here.

Regarding `CCCc1nc2c(C)cc(-c3nc4ccccc4n3C)cc2n1Cc1ccc(-c2ccccc2C(N)=O)cc1`, the values for the Activity in the series with K562 [1], in the series with K562 [2] and with K562 [3] were 76%, 41% and 89%, respectively.

As for `CCc1ccc(CCOc2ccc(CC3SC(=O)NC3=O)cc2)nc1` (stereo not drawn), in the series with K562 [4], the result was inactive.

For `CCCc1nc2c(Cl)cccc2n1Cc1ccc(-c2ccccc2C#N)cc1`, the Emax at 10 µM in series [5] was found to be 68.4%. For the same compound, the Activity in the series on K562 [1] was 50%; in [6] it was “Non-Toxic”; in the series with COS-7 [7], “Non-Toxic”; with K562 [3] it was more than 85%; in series [8], 109%; in series [9], 81%. For the same compound, the Activity result is “Non-Toxic” in [10]; 12% in series [11]; 107% in series [12]; “<= 20%” in the series on K562 [13]; “Non-Toxic” in the series with COS-7 [14].

Regarding `CCCc1nc2c(F)cccc2n1Cc1ccc(-c2ccccc2C(=O)OC)cc1`, the Emax at 10 µM in [5] is 14.7%. For the same compound, the Activity with K562 [1] was 26%; in series [6], “Non-Toxic”; with COS-7 [7] it was “Non-Toxic”; with K562 [3] it was more than 85%; in series [8] it was 103%; in series [9], 102%. The Activity result in [10] is “Non-Toxic”; in [11] it was 42%; in series [12], 98%; in the series with K562 [13], “<= 20%”; in the series with COS-7 [14], “Non-Toxic”.

Turning to `CCCc1nc2c(F)cccc2n1Cc1ccc(-c2ccccc2C#N)cc1`, the Emax at 10 µM in series [5] was found to be 76%. The Activity in the series on K562 [1] is 50%; in [6], “Non-Toxic”; in the series with COS-7 [7], “Non-Toxic”; in the series on K562 [3], more than 85%; in series [8], 96%; in [9], 89%. The Activity result in series [10] is “Non-Toxic”; in series [11] it was 1%; in series [12], 105%; with K562 [13], “<= 20%”; in the series with COS-7 [14], “Non-Toxic”.

With `CCCc1nc2ccccc2n1Cc1ccc(-c2ccccc2C#N)cc1`, the Emax at 10 µM in series [5] was determined as 64.5%. Also, the Activity was 50% in the series with K562 [1]; “Non-Toxic” in series [6]; “Non-Toxic” in the series on COS-7 [7]; more than 85% in the series with K562 [3]; 96% in series [8]; 78% in [9]. Moreover, the Activity entry in series [10] was “Non-Toxic”; in series [11], 3%; in [12] it was 98%; with K562 [13], “<= 20%”; in the series with COS-7 [14], “Non-Toxic”.

Turning to `CCCc1nc2c(C)cc(-c3nc4ccccc4n3C)cc2n1Cc1ccc(-c2ccccc2C(=O)O)cc1` [TELMISARTAN], the Emax at 10 µM in [5] amounted to 59.8%. For the same compound, the Activity is 57% in the series on K562 [1], 21% with K562 [2] and 63% in the series on K562 [3].

With `CCCc1nc2ccccc2n1Cc1ccc(-c2ccccc2C(=O)OC)cc1`, the Emax at 10 µM in series [5] turned out to be 21.6%. Besides, the Activity in the series with K562 [1] was 57%; in series [6], “Non-Toxic”; in the series with COS-7 [7], “Non-Toxic”; in the series on K562 [3] it was more than 85%; in [8] it was 112%; in series [9], 104%. Further, the Activity entry in series [10] was “Non-Toxic”; in series [11] it was 2%; in series [12], 112%; with K562 [13], “<= 20%”; in the series on COS-7 [14], “Non-Toxic”.
